{"data": "Measured values gathered from unrelated publications", "target": "Myosin light chain kinase, smooth muscle (MYLK, Homo sapiens, UniProt Q15746)", "note": "Compare with care: the assays were run in different laboratories."}
{"Compound": "O=C(Nc1cnn(-c2csc(C(=O)NC3COC3)c2)c1)Nc1c(F)cccc1Cl", "observed": "enzyme activity", "action": "inhibitor", "concentration": "5 µM", "measurement": "remaining activity", "result": "95.9%"}
{"Compound": "CC(=O)Nc1c(C(C)=O)c(=O)n(C)c2nc(-c3ccc(Cl)cc3Cl)c(-c3ccc(Cl)cc3)cc12", "observed": "cell-free assay", "technique": "competition with immobilised ligand", "concentration": "1 µM", "measurement": "remaining binding", "result": "100%"}
{"Compound": "CC(C)(C)C(=O)c1sc(NC2CCCCC2)nc1N", "observed": "enzyme activity", "action": "inhibitor", "concentration": "10 µM", "measurement": "remaining activity", "result": "74%"}
{"Compound": "COc1cc(/C=C/C(=O)CC(=O)/C=C/c2ccc(O)c(OC)c2)ccc1O", "observed": "enzyme activity", "action": "inhibitor", "concentration": "1 µM", "measurement": "activity vs control", "result": "70%"}
{"Compound": "C[C@H](NC(=O)c1cnc2n1[C@](C)(Cc1ccc(C#N)cc1)C(=O)N2c1cc(Cl)c(F)c(Cl)c1)C(=O)NC1(c2ccccn2)CC1", "observed": "cell-free assay", "technique": "competition with immobilised ligand", "concentration": "1 µM", "measurement": "remaining binding", "result": "100%"}
{"Compound": "COc1cc(Cl)c(C(=O)N[C@@H](CN[C@H]2CC[C@@H](N)CC2)Cc2ccc(C#N)cc2)cc1-c1ccc(CN[C@H](C)c2ccc(C)cc2)o1", "observed": "enzyme activity", "action": "inhibitor", "concentration": "1 µM", "measurement": "remaining activity", "result": "95%"}
{"Compound": "COc1ccc2c(c1)O[C@@H](c1ccc(OC)c(OC)c1)C[C@H]2NC(=O)C1(c2ccc3c(c2)OC(F)(F)O3)CC1", "observed": "cell-free assay", "technique": "competition with immobilised ligand", "concentration": "1 µM", "measurement": "remaining binding", "result": "85%"}
{"Compound": "Cc1sc(C(=O)NC2COC2)cc1-n1cc(NC(=O)Nc2c(F)cccc2Cl)cn1", "observed": "enzyme activity", "action": "inhibitor", "concentration": "10 µM", "measurement": "remaining activity", "result": "103%"}
{"Compound": "CC(C)(O)[C@H]1CC[C@H](Nc2ccc3ncc(-c4cccc(C(F)(F)F)c4)n3n2)CC1", "observed": "enzyme activity", "action": "inhibitor", "concentration": "1 µM", "measurement": "remaining activity", "result": "99.8%"}
{"Compound": "CCN(CC)c1ccc(C2=NNC(=O)CC2C)cc1[N+](=O)[O-] (centres unmarked)", "observed": "enzyme activity", "action": "inhibitor", "concentration": "10 µM", "measurement": "remaining activity", "result": "90%"}
{"Compound": "C[C@@H]1CCN(c2nccc(-c3cnn4ncccc34)n2)C1", "observed": "binding", "concentration": "1 µM", "measurement": "remaining binding", "result": "92%"}
{"Compound": "Nc1nc(Nc2ccccc2)sc1C(=O)c1c(F)cccc1F", "observed": "enzyme activity", "action": "inhibitor", "concentration": "10 µM", "measurement": "remaining activity", "result": "29%"}
{"Compound": "COc1cc(Nc2cnc(C#N)c(O[C@H](C)CN(C)C)n2)ncc1-c1cnn(C)c1", "observed": "enzyme activity", "action": "inhibitor", "technique": "radiometric", "concentration": "10 µM", "measurement": "remaining activity", "result": "103%"}
{"Compound": "CC(C)(C)c1nc2c(s1)c1nc(N)ncc1c1ccc(NS(=O)(=O)c3c(F)cccc3F)c(F)c12", "observed": "enzyme activity", "action": "inhibitor", "technique": "radiometric", "concentration": "1 µM", "measurement": "remaining activity", "result": "87%"}
{"Compound": "Oc1cccc(-c2nc(N3CCOCC3)c3oc4ncccc4c3n2)c1", "observed": "cell-free assay", "concentration": "0.5 µM", "measurement": "remaining signal", "result": "77.1%"}
{"Compound": "Cn1cncc1C1=CN(c2ncnc3[nH]cnc23)CCS1", "observed": "enzyme activity", "action": "inhibitor", "technique": "radiometric", "concentration": "50 nM", "measurement": "inhibition", "result": "18.2%"}
{"Compound": "Cn1c2c(Cl)c(Cl)ccc2c2cc[nH]c(=O)c21", "observed": "thermal stability", "technique": "DSF", "concentration": "10 µM", "measurement": "ΔTm", "result": "2.4 °C"}
{"Compound": "O=C(Nc1cccnn1)N1CCC(=Cc2cccc(Oc3ccc(C(F)(F)F)cn3)c2)CC1", "observed": "cell-free assay", "technique": "competition with immobilised ligand", "concentration": "1 µM", "measurement": "remaining binding", "result": "100%"}
{"Compound": "O=C1Nc2ccc(Cl)cc2C1=Cc1cc(Cl)c(O)c(Cl)c1", "observed": "cell-free assay", "concentration": "0.5 µM", "measurement": "remaining signal", "result": "62.3%"}
{"Compound": "CNC(=O)Nc1ccc2c(c1)[C@@]1(CC2)OC(=O)N(CC(=O)N(Cc2ccc(F)cc2)[C@@H](C)C(F)(F)F)C1=O", "observed": "cell-free assay", "technique": "competition with immobilised ligand", "concentration": "1 µM", "measurement": "remaining binding", "result": "88%"}
{"Compound": "Cn1cnc(Br)c1C1=CN(c2ncnc3[nH]cnc23)CCS1", "observed": "enzyme activity", "action": "inhibitor", "technique": "radiometric", "concentration": "50 nM", "measurement": "inhibition", "result": "33.5%"}
{"Compound": "N#CCCc1ccc2c(c1)-c1[nH]c3ccc([N+](=O)[O-])cc3c1CC(=O)N2", "observed": "cell-free assay", "concentration": "0.5 µM", "measurement": "remaining signal", "result": "95.2%"}
{"Compound": "O=C(NC[C@@H]1[C@H]2CN(C(=O)OCc3cc(C(F)(F)F)cc(C(F)(F)F)c3)C[C@@H]12)c1ccc2[nH]nnc2c1", "observed": "cell-free assay", "technique": "competition with immobilised ligand", "concentration": "1 µM", "measurement": "remaining binding", "result": "88%"}
{"Compound": "C[S+]([O-])c1ccc(-c2nc(-c3ccncc3)c(-c3ccc(F)cc3)[nH]2)cc1 (centres unmarked)", "observed": "cell-free assay", "concentration": "0.5 µM", "measurement": "remaining signal", "result": "101%"}
{"Compound": "C[C@H](c1ccc(F)cc1)N(Cc1cccc(C(=O)O)c1)C(=O)c1cnc2ccccc2c1", "observed": "cell-free assay", "technique": "competition with immobilised ligand", "concentration": "1 µM", "measurement": "remaining binding", "result": "76%"}
{"Compound": "Cn1c(=O)n(-c2ccc(C(C)(C)C#N)cc2)c2c3cc(-c4cnc5ccccc5c4)ccc3ncc21", "observed": "enzyme activity", "action": "inhibitor", "concentration": "10 µM", "measurement": "remaining activity", "result": "109%"}
